Assay results taken from ChEMBL document CHEMBL3627671, “Novel derivatives of nitro-substituted salicylic acids: Synthesis, antimicrobial activity and cytotoxicity” (Bioorg Med Chem, 2015).
In brackets after ≈: the same amount, converted by molar mass.

Experiments:
[1] = tested on: Pseudomonas aeruginosa; assay: Antibacterial activity against Pseudomonas aeruginosa CCM 1961 after 24 hrs by microdilution broth method; assay type: functional; details: CCM 1961, 24 h
Outline: (§1)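 Mueller-Hinton broth microdilution (modified M07-A07), pH 7.4 (±0.2). Compounds dissolved in DMSO, tested at final 500 to 0.49 µmol/L. Inoculum in sterile water matched to 0.5 McFarland. Incubated in the dark, humid atmosphere, 35 °C, read at 24 and 48 h visually and at 540 nm. MIC taken as ≥95% growth reduction (IC95) versus control.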

[2] = tested on: Trichophyton mentagrophytes; assay: Antifungal activity against Trichophyton mentagrophytes 445 after 48 hrs by microdilution broth method; assay type: functional; details: Trichophyton mentagrophytes, 445, 48 h
[3] = tested on: Mycobacterium tuberculosis; assay: Antimycobacterial activity against Mycobacterium tuberculosis H37Rv 331/88 after 14 days; assay type: functional; details: H37Rv 331/88, 336 h
[4] = tested on: Trichophyton mentagrophytes; assay: Antifungal activity against Trichophyton mentagrophytes 445 after 24 hrs by microdilution broth method; assay type: functional; details: Trichophyton mentagrophytes, 445, 24 h
[5] = tested on: Aspergillus fumigatus; assay: Antifungal activity against Aspergillus fumigatus 231 after 48 hrs by microdilution broth method; assay type: functional; details: Aspergillus fumigatus, 231, 48 h
Outline: (§2)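 CLSI M27-A3 broth microdilution in RPMI 1640 with glutamine, buffered to pH 7.0 with MOPS; DMSO diluent. Yeast inoculum 5 × 10^3 ± 0.2 CFU/mL. Moulds grown on Sabouraud agar 3–10 days before spore harvest, final inoculum 0.5-5 × 10^4 CFU/mL, checked in a Bürker chamber. Incubated dark, humid, 35 °C, read at 24 and 48 h visually and at 540 nm. MIC taken as ≥80% (yeasts) or ≥50% (filamentous) growth reduction versus control.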

[6] = tested on: Nakaseomyces glabratus; assay: Antifungal activity against Candida glabrata 20/I after 48 hrs by microdilution broth method; assay type: functional; outline: as §2
[7] = tested on: Escherichia coli; assay: Antibacterial activity against Escherichia coli CCM4517 after 24 hrs by microdilution broth method; assay type: functional; details: CCM4517, 24 h; outline: as §1
[8] = tested on: Staphylococcus aureus; assay: Antibacterial activity against Staphylococcus aureus CCM 4516/08 after 24 hrs by microdilution broth method; assay type: functional; details: CCM 4516/08, 24 h
[9] = tested on: Candida albicans; assay: Antifungal activity against Candida albicans ATCC 44859 after 48 hrs by microdilution broth method; assay type: functional; details: ATCC 44859, 48 h; outline: as §2
[10] = tested on: Candida tropicalis; assay: Antifungal activity against Candida tropicalis 156 after 24 hrs by microdilution broth method; assay type: functional; details: Candida tropicalis, 156, 24 h; outline: as §2
[11] = tested on: Candida albicans; assay: Antifungal activity against Candida albicans ATCC 44859 after 24 hrs by microdilution broth method; assay type: functional; details: ATCC 44859, 24 h; outline: as §2
[12] = tested on: Staphylococcus epidermidis; assay: Antibacterial activity against Staphylococcus epidermidis H 6966/08 after 48 hrs by microdilution broth method; assay type: functional; details: H 6966/08, 48 h; outline: as §1
[13] = tested on: Pichia kudriavzevii; assay: Antifungal activity against Candida krusei E28 after 24 hrs by microdilution broth method; assay type: functional; details: E28, 24 h; outline: as §2
[14] = tested on: Staphylococcus aureus; assay: Antibacterial activity against methicillin-resistant Staphylococcus aureus H 5996/08 after 24 hrs by microdilution broth method; assay type: functional; details: H 5996/08, 24 h
[15] = tested on: Lichtheimia corymbifera; assay: Antifungal activity against Absidia corymbifera 272 after 24 hrs by microdilution broth method; assay type: functional; details: Lichtheimia corymbifera, 272, 24 h; outline: as §2
[16] = tested on: Enterococcus sp.; assay: Antibacterial activity against Enterococcus sp. J 14365/08 after 48 hrs by microdilution broth method; assay type: functional; details: J 14365/08, 48 h; outline: as §1
[17] = tested on: Klebsiella pneumoniae; assay: Antibacterial activity against ESBL-positive Klebsiella pneumoniae J 14368/08 after 48 hrs by microdilution broth method; assay type: functional; details: J 14368/08, 48 h; outline: as §1
[18] = tested on: Mycobacterium tuberculosis; assay: Antimycobacterial activity against Mycobacterium tuberculosis H37Rv 331/88 after 21 days; assay type: functional; details: H37Rv 331/88, 504 h
[19] = tested on: Lichtheimia corymbifera; assay: Antifungal activity against Absidia corymbifera 272 after 48 hrs by microdilution broth method; assay type: functional; details: Lichtheimia corymbifera, 272, 48 h; outline: as §2
[20] = tested on: Mycobacterium avium; assay: Antimycobacterial activity against Mycobacterium avium 330/80 after 21 days; assay type: functional; details: 330/80, 504 h
[21] = tested on: Escherichia coli; assay: Antibacterial activity against Escherichia coli CCM4517 after 48 hrs by microdilution broth method; assay type: functional; details: CCM4517, 48 h; outline: as §1
[22] = tested on: Enterococcus sp.; assay: Antibacterial activity against Enterococcus sp. J 14365/08 after 24 hrs by microdilution broth method; assay type: functional; details: J 14365/08, 24 h; outline: as §1
[23] = tested on: Klebsiella pneumoniae; assay: Antibacterial activity against Klebsiella pneumoniae D 11750/08 after 48 hrs by microdilution broth method; assay type: functional; details: D 11750/08, 48 h; outline: as §1
[24] = tested on: Staphylococcus epidermidis; assay: Antibacterial activity against Staphylococcus epidermidis H 6966/08 after 24 hrs by microdilution broth method; assay type: functional; details: H 6966/08, 24 h; outline: as §1
[25] = tested on: Staphylococcus aureus; assay: Antibacterial activity against methicillin-resistant Staphylococcus aureus H 5996/08 after 48 hrs by microdilution broth method; assay type: functional; details: H 5996/08, 48 h
[26] = tested on: Mycobacterium kansasii; assay: Antimycobacterial activity against Mycobacterium kansasii 6509/96 after 7 days; assay type: functional; details: 6509/96, 168 h
Outline: (§3)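 Šula's semisynthetic medium micromethod at 37 °C, read after 7, 14 and 21 days. The 1.0 McFarland suspension was diluted 10^-4. MIC determined. 6509/96 is a clinical isolate.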

[27] = tested on: Mycobacterium kansasii; assay: Antimycobacterial activity against Mycobacterium kansasii 235/80 after 21 days; assay type: functional; details: 235/80, 504 h; outline: as §3
[28] = tested on: Pichia kudriavzevii; assay: Antifungal activity against Candida krusei E28 after 48 hrs by microdilution broth method; assay type: functional; details: E28, 48 h; outline: as §2
[29] = tested on: Aspergillus fumigatus; assay: Antifungal activity against Aspergillus fumigatus 231 after 24 hrs by microdilution broth method; assay type: functional; details: Aspergillus fumigatus, 231, 24 h; outline: as §2
[30] = tested on: Mycobacterium kansasii; assay: Antimycobacterial activity against Mycobacterium kansasii 6509/96 after 14 days; assay type: functional; details: 6509/96, 336 h; outline: as §3
[31] = tested on: Trichosporon asahii; assay: Antifungal activity against Trichosporon asahii 1188 after 24 hrs by microdilution broth method; assay type: functional; details: Trichosporon asahii, 1188, 24 h; outline: as §2
[32] = tested on: Pseudomonas aeruginosa; assay: Antibacterial activity against Pseudomonas aeruginosa CCM 1961 after 48 hrs by microdilution broth method; assay type: functional; details: CCM 1961, 48 h; outline: as §1
[33] = tested on: Mycobacterium avium; assay: Antimycobacterial activity against Mycobacterium avium 330/80 after 14 days; assay type: functional; details: 330/80, 336 h
[34] = tested on: Klebsiella pneumoniae; assay: Antibacterial activity against Klebsiella pneumoniae D 11750/08 after 24 hrs by microdilution broth method; assay type: functional; details: D 11750/08, 24 h; outline: as §1
[35] = tested on: Staphylococcus aureus; assay: Antibacterial activity against Staphylococcus aureus CCM 4516/08 after 48 hrs by microdilution broth method; assay type: functional; details: CCM 4516/08, 48 h
[36] = tested on: Nakaseomyces glabratus; assay: Antifungal activity against Candida glabrata 20/I after 24 hrs by microdilution broth method; assay type: functional; outline: as §2
[37] = tested on: Trichosporon asahii; assay: Antifungal activity against Trichosporon asahii 1188 after 48 hrs by microdilution broth method; assay type: functional; details: Trichosporon asahii, 1188, 48 h; outline: as §2
[38] = tested on: Mycobacterium kansasii; assay: Antimycobacterial activity against Mycobacterium kansasii 235/80 after 14 days; assay type: functional; details: 235/80, 336 h; outline: as §3
[39] = tested on: Mycobacterium kansasii; assay: Antimycobacterial activity against Mycobacterium kansasii 235/80 after 7 days; assay type: functional; details: 235/80, 168 h; outline: as §3
[40] = tested on: Mycobacterium kansasii; assay: Antimycobacterial activity against Mycobacterium kansasii 6509/96 after 21 days; assay type: functional; details: 6509/96, 504 h; outline: as §3
[41] = tested on: Klebsiella pneumoniae; assay: Antibacterial activity against ESBL-positive Klebsiella pneumoniae J 14368/08 after 24 hrs by microdilution broth method; assay type: functional; details: J 14368/08, 24 h; outline: as §1
[42] = tested on: Candida tropicalis; assay: Antifungal activity against Candida tropicalis 156 after 48 hrs by microdilution broth method; assay type: functional; details: Candida tropicalis, 156, 48 h; outline: as §2
[43] = Selectivity index, ratio of CI50 for human HepG2 cells to MIC100 for Mycobacterium tuberculosis H37Rv 331/88
[44] = tested on: HepG2; assay: Cytotoxicity against human HepG2 cells after 24 hrs […]; assay type: cell-based; details: HepG2, 24 h

O=C(Nc1cccc(Cl)c1)c1cc([N+](=O)[O-])ccc1O
MIC [1]: > 500 µM
MIC [2]: 250 µM (≈ 73.2 µg/mL)
MIC [3]: 16 µM (≈ 4.68 µg/mL)
MIC [4]: 250 µM (≈ 73.2 µg/mL)
MIC [5]: 500 µM (≈ 146 µg/mL)
MIC [6]: > 500 µM
MIC [7]: > 500 µM
MIC [8]: 31.2 µM (≈ 9.15 µg/mL)
MIC [9]: > 500 µM
MIC [10]: > 500 µM
MIC [11]: > 500 µM
MIC [12]: 62.5 µM (≈ 18.3 µg/mL)
MIC [13]: 500 µM (≈ 146 µg/mL)
MIC [14]: 62.5 µM (≈ 18.3 µg/mL)
MIC [15]: > 500 µM
MIC [16]: > 500 µM
MIC [17]: > 500 µM
MIC [18]: 16 µM (≈ 4.68 µg/mL)
MIC [19]: > 500 µM
MIC [20]: 125 µM (≈ 36.6 µg/mL)
MIC [21]: > 500 µM
MIC [22]: 500 µM (≈ 146 µg/mL)
MIC [23]: > 500 µM
MIC [24]: 62.5 µM (≈ 18.3 µg/mL)
MIC [25]: 62.5 µM (≈ 18.3 µg/mL)
MIC [26]: 32 µM (≈ 9.37 µg/mL)
MIC [27]: 62.5 µM (≈ 18.3 µg/mL)
MIC [28]: > 500 µM
MIC [29]: 500 µM (≈ 146 µg/mL)
MIC [30]: 62.5 µM (≈ 18.3 µg/mL)
MIC [31]: > 500 µM
MIC [32]: > 500 µM
MIC [33]: 125 µM (≈ 36.6 µg/mL)
MIC [34]: > 500 µM
MIC [35]: 62.5 µM (≈ 18.3 µg/mL)
MIC [36]: > 500 µM
MIC [37]: > 500 µM
MIC [38]: 32 µM (≈ 9.37 µg/mL)
MIC [39]: 16 µM (≈ 4.68 µg/mL)
MIC [40]: 62.5 µM (≈ 18.3 µg/mL)
MIC [41]: > 500 µM
MIC [42]: > 500 µM

O=C(Nc1cccc(C(F)(F)F)c1)c1cccc([N+](=O)[O-])c1O
MIC [3]: 32 µM (≈ 10.4 µg/mL)
Selectivity Index [43]: 0.278
IC50 [44]: 8.9 µM
MIC [18]: 32 µM (≈ 10.4 µg/mL)
MIC [20]: 500 µM (≈ 163 µg/mL)
MIC [26]: 125 µM (≈ 40.8 µg/mL)
MIC [27]: 62.5 µM (≈ 20.4 µg/mL)
MIC [30]: 250 µM (≈ 81.6 µg/mL)
MIC [33]: 500 µM (≈ 163 µg/mL)
MIC [38]: 62.5 µM (≈ 20.4 µg/mL)
MIC [39]: 32 µM (≈ 10.4 µg/mL)
MIC [40]: 250 µM (≈ 81.6 µg/mL)
